SIAE primary – human SIAE inhibitors, primary screen, biochemical, fluorescence polarization, FP-Rh probe, 1536-well HTS | inhibition, % at 9.66 µM | SIAE FP-Rh probe binding | 0.69% of 370,000 active;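 active = inhibition above a cutoff: mean of compounds within the control limits plus 3 SD of those, cut at about 17% in these data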
Target sequence (Q9HAT2 whole entry, looked up): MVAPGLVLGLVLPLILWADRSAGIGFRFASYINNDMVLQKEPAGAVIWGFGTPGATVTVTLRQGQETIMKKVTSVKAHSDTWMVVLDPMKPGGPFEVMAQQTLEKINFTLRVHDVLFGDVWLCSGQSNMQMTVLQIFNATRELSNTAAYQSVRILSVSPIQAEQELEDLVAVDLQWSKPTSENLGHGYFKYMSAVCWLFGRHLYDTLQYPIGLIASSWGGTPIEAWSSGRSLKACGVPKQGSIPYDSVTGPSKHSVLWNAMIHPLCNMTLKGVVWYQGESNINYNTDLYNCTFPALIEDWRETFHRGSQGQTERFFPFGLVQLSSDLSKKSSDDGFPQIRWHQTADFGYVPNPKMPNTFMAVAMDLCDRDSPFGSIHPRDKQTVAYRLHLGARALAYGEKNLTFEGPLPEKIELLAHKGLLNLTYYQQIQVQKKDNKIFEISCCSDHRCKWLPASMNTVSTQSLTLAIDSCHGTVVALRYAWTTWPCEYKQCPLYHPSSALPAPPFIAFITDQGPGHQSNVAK
TCR CD3 inh – inhibitors of human TCR-CD3 interaction, primary screen, biochemical, fluorescence, TAMRA-labeled TCR probe | T-cell receptor (TCR) | 0.37% of 360,000 active | AID 651800, 2012 | inhibition, % at 9.4 µM; in the data active = inhibition above about 19%;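 note: recombinant mutant TCR 2C K166C tagged with TAMRA read by polarization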
LEDGF integ inh – blockers of LEDGF/p75-dependent integrase strand transfer – biochemical, TR-FRET, high throughput, primary screen. HIV-1 integrase (with human LEDGF/p75). TR-FRET IN-LEDGF/p75 DNA integration, Eu/Cy5. inhibition, % at 3.7 µM. 0.64% of 370,000 active. AID 743269, 2014;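 active = inhibition above the screen-wide mean plus 3 SD, cut at about 13% in these data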;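 note: signal is the Cy5 over europium emission ratio at 671 and 618 nm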
HTRA1 inhibitor – HTRA1 serine protease inhibitors, primary screen, biochemical, fluorescence polarization, HTS. AID 504803, 2011. inhibition, % at 5.96 µM. 0.5% of 340,000 active. recombinant HTRA1, FP-rhodamine activity-based probe. Q92743; in the data active = inhibition above about 36%
TDP2 absorb – human TDP2 enzyme inhibitors, primary screen, biochemical, epi absorbance, recombinant enzyme | Tyrosyl-DNA phosphodiesterase 2 (Homo sapiens), O95551 | T5PNP hydrolysis, p-nitrophenol absorbance 415 nm | inhibition, % at 12.8 µM | 0.34% of 370,000 active | AID 720702, 2013;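 active = inhibition above the mean of all tested compounds plus 3 SD, set per campaign, cut at about 25% in these data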
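test system = human TDP2 enzyme | input = TDP2 enzyme at 120 nM final | medium = 50 mM Tris-HCl pH 7.5 with Mg2+, KCl, DTT, BSA | also added = T5PNP substrate, 5 mM | times = 2 h at 37 °C | technique = epi absorbance | benchmarks = high control without enzyme, low control DMSO plus TDP2 | replication = each compound tested once, singlicate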
mABHD4 FP – ABHD4 inhibitors, primary screen, biochemical, fluorescence polarization, mouse | purified mABHD4, FP-Rh probe fluorescence polarization | inhibition, % at 8.92 µM | 0.54% of 370,000 active;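 active = inhibition exceeding the mean over every tested compound plus 3 SD, cut at about 30% in these data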
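Assay system: mouse ABHD4 enzyme, wild type / Also added: fluorescent activity-based probe FP-Rh / Doses: single nominal dose of 8.92 µM, 0.89% DMSO final / Timing: 45 min compound pre-incubation plus 60 min probe step, 25 °C / Signal: FP readout, ex 525 nm / em 598 nm / Control set: S159A mutant/DMSO as 100%, compound-well median as 0%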
mABHD4 conf – ABHD4 inhibitors, retest, confirmation, biochemical, fluorescence polarization, mouse; shares compounds with mABHD4 FP; purified mABHD4, FP-Rh probe fluorescence polarization; inhibition, % at 8.92 µM; 55% of 1,800 active;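 active = mean inhibition across replicates above the hit cutoff set in the primary screen, cut at about 30% in these data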
IN multimer up – HIV-1 IN multimer formation enhancers, counter-screen for LEDGF/p75 integration inhibitor project, biochemical, TR-FRET. TR-FRET HIV-1 integrase multimerization. activation, % at 7.7 µM. shares compounds with LEDGF integ inh. 17% of 2,000 active; in the data active = activation above about 8.9%
TRFRET interf – TR-FRET optical interference artefacts, confirmation, artefact control for LEDGF/p75-dependent integration inhibitor project, biochemical, HIV-1 IN multimerization; inhibition, % at 7.7 µM; shares compounds with LEDGF integ inh; TR-FRET optical interference counterscreen; 2,000 tested, under 10 active; AID 1053135, 2014;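 active = inhibition above the mean over all tested compounds plus 3 SD, which no compound reached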
IN-LEDGF confirm – inhibitors of HIV-1 IN-LEDGF/p75 DNA integration, confirmation, biochemical, TR-FRET; shares compounds with LEDGF integ inh; TR-FRET LEDGF/p75-dependent HIV-1 integration; inhibition, % at 3.7 µM; 36% of 2,000 active; AID 1053136, 2014; in the data active = inhibition above about 14%
SIAE inh conf – human SIAE inhibitors, retest, confirmation, biochemical, fluorescence polarization, FP-Rh probe, triplicate; shares compounds with SIAE primary; SIAE FP-Rh activity-based probe; inhibition, % at 9.66 µM; 13% of 2,300 active; AID 1117263, 2014;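 active = mean inhibition of the replicates above the hit cutoff set in the primary screen, cut at about 17% in these data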;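 note: inhibitors lower polarization as more probe stays unbound to SIAE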
Numbers stand for hits. Rows were chosen to be rich in hits. Some 2.2% of all compounds tested hit in one or more screens of this group.

How did Cn1c(=O)c2c(-c3ccc(C(C)(C)C)cc3)n(CC3CCCO3)cc2n(C)c1=O (configuration not stated) do in these assays?
SIAE primary: inactive; TCR CD3 inh: inactive; LEDGF integ inh: inactive; HTRA1 inhibitor: inactive; TDP2 absorb: inactive; mABHD4 FP: inactive

What do the screens show for `Cc1ccc(C(=O)Nc2ccc(C(=O)/C=C/c3cccs3)cc2)cc1`?
SIAE primary: inactive; TCR CD3 inh: inactive; LEDGF integ inh: inactive; HTRA1 inhibitor: inactive; TDP2 absorb: inactive; mABHD4 FP: inactive

How did COc1ccc(OC)c(C(=O)COC(=O)C(CCSC)NC(=O)COc2ccccc2)c1 (configuration not stated) do in these assays?
SIAE primary: inactive; TCR CD3 inh: inactive; LEDGF integ inh: inactive; HTRA1 inhibitor: inactive; TDP2 absorb: inactive; mABHD4 FP: inactive

How did COc1ccc(-c2cc(C(=O)NN=Cc3ccc(O)c(OC)c3)[nH]n2)cc1 do in these assays?
SIAE primary: inactive; LEDGF integ inh: inactive; TDP2 absorb: inactive; mABHD4 FP: inactive

How did COc1ccccc1-n1c(=O)c2c3c(sc2n2c(=S)[nH]nc12)CCC3 do in these assays?
SIAE primary: 18; TCR CD3 inh: inactive; LEDGF integ inh: inactive; HTRA1 inhibitor: inactive; TDP2 absorb: inactive; mABHD4 FP: 34; mABHD4 conf: inactive; SIAE inh conf: inactive

Results for O=C(c1ccc2nc(-c3ccco3)c(-c3ccco3)nc2c1)N1CCN(c2ccccc2)CC1 ?
SIAE primary: 32; TCR CD3 inh: inactive; LEDGF integ inh: 39; HTRA1 inhibitor: inactive; TDP2 absorb: inactive; mABHD4 FP: 32; mABHD4 conf: inactive; IN multimer up: inactive; TRFRET interf: inactive; IN-LEDGF confirm: 14; SIAE inh conf: inactive

How did O=C(/C=C/c1ccco1)NC(=S)Nc1ccc(N2CCCC2)cc1 do in these assays?
SIAE primary: 18; TCR CD3 inh: inactive; LEDGF integ inh: 18; HTRA1 inhibitor: inactive; TDP2 absorb: inactive; mABHD4 FP: 37; mABHD4 conf: inactive; IN multimer up: inactive; TRFRET interf: inactive; IN-LEDGF confirm: inactive; SIAE inh conf: inactive

Results for CC(=O)Oc1cc(C)c(Cl)c2c(OC(C)=O)cc(C(C)=O)c(O)c12 ?
SIAE primary: 36; TCR CD3 inh: inactive; LEDGF integ inh: inactive; TDP2 absorb: inactive; mABHD4 FP: 68; mABHD4 conf: 39; SIAE inh conf: 18

How did CC/C(=C\C(=O)c1ccncc1)Nc1ccc(O)cc1 do in these assays?
SIAE primary: 22; TCR CD3 inh: 51; LEDGF integ inh: inactive; HTRA1 inhibitor: inactive; TDP2 absorb: inactive; mABHD4 FP: 75; mABHD4 conf: 38; SIAE inh conf: inactive

What do the screens show for `O=C(NNS(=O)(=O)c1ccc([N+](=O)[O-])cc1)c1ccc2ccccc2c1O`?
SIAE primary: 19; TCR CD3 inh: inactive; LEDGF integ inh: inactive; HTRA1 inhibitor: inactive; TDP2 absorb: inactive; mABHD4 FP: 31; mABHD4 conf: inactive; SIAE inh conf: inactive
